Laboratory results taken from ChEMBL document CHEMBL1125684, “Novel site-directed affinity ligands for GABA-gated chloride channels: synthesis, characterization, and molecular modeling of 1-(isothiocyanatophenyl)-4-tert-butyl-2,6,7-trioxabicyclo[2.2.2]octanes ” (J Med Chem, 1991).

Experiments:
[1] = target: GABA-A receptor; anion channel; assay: Inhibition of [35S]TBPS binding to rat cortical membranes; assay type: cell membranes, Membrane
Method in brief: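 Coincubation: 5 nM [35S]TBPS and acylator (5–1000 nM or 50–10000 nM, depending on ligand) were added simultaneously to washed cortical homogenate. Incubation was in pH 7.4 potassium phosphate with 200 mM NaCl, 2 h at 25 °C. Binding was read by filtration and scintillation, with nonspecific binding defined by 20 µM picrotoxinin. Inhibition was taken as percent of control; N ≥ 3.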

[2] = target: Gamma-aminobutyric acid receptor subunit gamma-1 (Rattus norvegicus, UniProt P23574); assay: Apparent affinity by displacement of preincubated [35S]TBPS from rat cortical homogenates at 60 nM
Chain of Gamma-aminobutyric acid receptor subunit gamma-1 (P23574 whole entry): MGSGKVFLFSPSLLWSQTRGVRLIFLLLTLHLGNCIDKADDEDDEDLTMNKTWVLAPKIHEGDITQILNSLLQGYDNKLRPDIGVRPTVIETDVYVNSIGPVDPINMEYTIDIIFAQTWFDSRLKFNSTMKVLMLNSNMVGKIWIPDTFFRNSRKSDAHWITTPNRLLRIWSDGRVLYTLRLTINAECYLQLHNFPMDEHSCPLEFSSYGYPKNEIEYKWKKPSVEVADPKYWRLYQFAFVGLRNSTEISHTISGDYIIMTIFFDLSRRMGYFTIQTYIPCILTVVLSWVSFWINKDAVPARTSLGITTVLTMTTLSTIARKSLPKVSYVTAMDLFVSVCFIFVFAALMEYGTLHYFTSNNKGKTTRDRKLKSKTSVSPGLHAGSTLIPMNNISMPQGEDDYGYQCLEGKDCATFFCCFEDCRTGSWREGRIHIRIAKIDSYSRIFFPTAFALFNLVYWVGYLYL
Method in brief: (§1)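 Cortical homogenate (twice-washed, 1:15) pretreated 1 h on ice with acylator (60 nM or 600–2400 nM) plus 200 mM NaCl. It was then washed five times by centrifugation in pH 7.4 phosphate/100 mM NaCl and resuspended chloride-free. Saturation binding used 2–5 nM [35S]TBPS with 0–160 nM unlabeled TBPS, 200 mM NaCl, 2 h at 25 °C. Nonspecific binding was defined by 20 µM picrotoxinin. Kd and Bmax came from Scatchard plots, mean of 3–5 experiments.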

[3] = target: GABA-A receptor; anion channel; assay: Inhibition of [35S]-TBPS binding to rat cortical membranes after 60 minute pre-incubation with radioligand; assay type: cell membranes, Membrane
Method in brief: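 Washed cortical homogenate was incubated with 5 nM [35S]TBPS for 60 min before acylator was added, in pH 7.4 potassium phosphate with 200 mM NaCl at 25 °C. Bound radioligand was collected by GF/B filtration and counted by scintillation. Nonspecific binding was defined by 20 µM picrotoxinin. Inhibition was expressed as percent of control binding without acylator; N ≥ 1.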

[4] = target: T1, GABA-A receptor; anion channel (Rattus norvegicus) (UniProt O09028+P15431+P18506+P18508+P19969+P20236+P23574+P23576+P28471+P28473+P30191+P62813+P63079+P63138+Q91ZM7+Q9ES14); assay: Displacement of [35S]TBPS binding to rat cortical homogenates (control); method in brief: as §1
[5] = target: GABA-A receptor; anion channel; assay: Apparent affinity by displacement of pre-incubated [35S]-TBPS from rat cortical homogenates (control); method in brief: as §1
[6] = target: Gamma-aminobutyric acid receptor subunit gamma-1 (Rattus norvegicus) (UniProt P23574); assay: Displacement of [35S]TBPS binding to rat cortical homogenates at 60 nM; method in brief: as §1
Chain of Gamma-aminobutyric acid receptor subunit gamma-1 (Rattus norvegicus) (P23574 whole entry): as above

[7] = target: GABA-A receptor; anion channel; assay: Apparent affinity by displacement of preincubated [35S]TBPS from rat cortical homogenates at 1200 nM; method in brief: as §1
[8] = target: GABA-A receptor; anion channel; assay: Apparent affinity by displacement of preincubated [35S]-TBPS from rat cortical homogenates at 1500 nM; method in brief: as §1
[9] = target: T1, GABA-A receptor; anion channel (Rattus norvegicus); assay: Displacement of [35S]TBPS binding to rat cortical homogenates at 1500 nM; method in brief: as §1
[10] = target: T1, GABA-A receptor; anion channel (Rattus norvegicus); assay: Displacement of [35S]TBPS binding to rat cortical homogenates at 600 nM; method in brief: as §1
[11] = target: GABA-A receptor; anion channel; assay: Apparent affinity by displacement of pre-incubated [35S]-TBPS from rat cortical homogenates at 600 nM; method in brief: as §1
[12] = target: GABA-A receptor; anion channel; assay: Apparent affinity by displacement of preincubated [35S]TBPS from rat cortical homogenates at 2400 nM; method in brief: as §1
[13] = target: T1, GABA-A receptor; anion channel (Rattus norvegicus); assay: Displacement of [35S]TBPS binding to rat cortical homogenates at 2400 nM; method in brief: as §1
[14] = target: T1, GABA-A receptor; anion channel (Rattus norvegicus); assay: Displacement of [35S]TBPS binding to rat cortical homogenates at 1200 nM; method in brief: as §1

Row | Structure (SMILES) | IC50 [1] [nM] | Kd [2] [nM] | IC50 [3] [nM] | Bmax [4] [fM assay-1] | Kd [5] [nM] | Bmax [6] [fM assay-1] | Kd [7] [nM] | Kd [8] [nM] | Bmax [9] [fM assay-1] | Bmax [10] [fM assay-1] | Kd [11] [nM] | Kd [12] [nM] | Bmax [13] [fM assay-1] | Bmax [14] [fM assay-1]
1 | CC(C)(C)C12COC(c3ccc(N=C=S)cc3)(OC1)OC2 | 62 | 72.2 | 90 | 955 | 47 | 644 | – | – | – | – | – | – | – | –
2 | CC(C)(C)C12COC(c3ccccc3N=C=S)(OC1)OC2 | 609 | – | 7500 | 963 | 46.7 | – | 50.7 | 56.3 | 869 | 915 | 57.3 | 58 | 1030 | 817
3 | CC(C)(C)C12COC(c3cccc(N=C=S)c3)(OC1)OC2 | 570 | – | 5400 | 1080 | 35.3 | – | 51.8 | 55.8 | 928 | 925 | 44.5 | 73.8 | 1010 | 889
